Test results published in ChEMBL document CHEMBL1139486, “Novel benzopyridothiadiazepines as potential active antitumor agents” (J Med Chem, 2005).

Columns and labels:
L1210 [1] = test: Antiproliferative activity against mouse L1210 cells after 48 hrs relative control; format: functional, cell-based; conditions: L1210, 48 h
Method in brief: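 L1210 cells grown in RPMI 1640 with 10% fetal calf serum, 2 mM L-glutamine, penicillin/streptomycin and 10 mM HEPES (pH 7.4). Cells were exposed 48 h to graded drug concentrations, then MTT was added for 4 h at 37 °C. Formazan was dissolved in DMSO and OD read at 540 nm. IC50 came from linear regression on the linear part of the dose-response curve, in triplicate.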

DU-145 = test: Antiproliferative activity against DU145 cells; format: functional, Homo sapiens
P388 = test: Antiproliferative activity against P388 cells; format: functional, Mus musculus
A549 = test: Antiproliferative activity against A549 cells; format: functional, Homo sapiens
[2] = Antiproliferative activity against KB3-1 cells; format: functional, Homo sapiens, KB 3-1
[3] = Antiproliferative activity against adriamycin-resistant KB A1 cells; format: functional, Homo sapiens
IGROV-1 = test: Antiproliferative activity against IGROV1 cells; format: functional, Homo sapiens
L1210 [4] = test: Cell cycle perturbations in mouse L1210 cells assessed as accumulation in G1 phase after 21 hrs at 1 uM relative to control; format: functional
L1210 [5] = test: Cell cycle perturbations in mouse L1210 cells assessed as accumulation in S phase after 21 hrs at 1 uM relative to control; format: functional
L1210 [6] = test: Cell cycle perturbations in mouse L1210 cells assessed as accumulation in G2+M phase after 21 hrs at 1 uM relative to control; format: functional
L1210 [7] = test: Cell cycle perturbations in mouse L1210 cells assessed as accumulation in 8N phase after 21 hrs at 1 uM relative to control; format: functional
Tubulin = test: Inhibition of tubulin polymerization; format: protein-complex assay, Homo sapiens
L1210 [8] = test: Cell cycle perturbations in mouse L1210 cells assessed as accumulation in G1 phase after 21 hrs at 2.5 uM relative to control; format: functional
L1210 [9] = test: Cell cycle perturbations in mouse L1210 cells assessed as accumulation in S phase after 21 hrs at 2.5 uM relative to control; format: functional
L1210 [10] = test: Cell cycle perturbations in mouse L1210 cells assessed as accumulation in G2+M phase after 21 hrs at 2.5 uM relative to control; format: functional
L1210 [11] = test: Cell cycle perturbations in mouse L1210 cells assessed as accumulation in 8N phase after 21 hrs at 2.5 uM relative to control; format: functional
L1210 [12] = test: Cell cycle perturbations in mouse L1210 cells assessed as accumulation in G1 phase after 21 hrs at 5 uM relative to control; format: functional
Method in brief: (§1)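 L1210 cells in RPMI 1640 with 10% fetal calf serum, 2 mM L-glutamine, antibiotics and 10 mM HEPES (pH 7.4) were exposed for 21 h (two doubling times). They were fixed in 70% ethanol and stained 30 min at 20 °C in D-PBS with […] RNAse and […] propidium iodide. 10⁴ cells per sample were analysed by flow cytometry for % G1, S, G2+M and 8N.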

L1210 [13] = test: Cell cycle perturbations in mouse L1210 cells assessed as accumulation in S phase after 21 hrs at 5 uM relative to control; format: functional; method in brief: as §1
L1210 [14] = test: Cell cycle perturbations in mouse L1210 cells assessed as accumulation in G2+M phase after 21 hrs at 5 uM relative to control; format: functional; method in brief: as §1
L1210 [15] = test: Cell cycle perturbations in mouse L1210 cells assessed as accumulation in 8N phase after 21 hrs at 5 uM relative to control; format: functional; method in brief: as §1
L1210 [16] = test: Cell cycle perturbations in mouse L1210 cells assessed as accumulation in G1 phase after 21 hrs at 0.2 uM relative to control; format: functional
L1210 [17] = test: Cell cycle perturbations in mouse L1210 cells assessed as accumulation in S phase after 21 hrs at 0.2 uM relative to control; format: functional
L1210 [18] = test: Cell cycle perturbations in mouse L1210 cells assessed as accumulation in G2+M phase after 21 hrs at 0.2 uM relative to control; format: functional
L1210 [19] = test: Cell cycle perturbations in mouse L1210 cells assessed as accumulation in 8N phase after 21 hrs at 0.2 uM relative to control; format: functional
L1210 [20] = test: Cell cycle perturbations in mouse L1210 cells assessed as accumulation in G1 phase after 21 hrs at 2 uM relative to control; format: functional; method in brief: as §1
L1210 [21] = test: Cell cycle perturbations in mouse L1210 cells assessed as accumulation in S phase after 21 hrs at 2 uM relative to control; format: functional; method in brief: as §1
L1210 [22] = test: Cell cycle perturbations in mouse L1210 cells assessed as accumulation in G2+M phase after 21 hrs at 2 uM relative to control; format: functional; method in brief: as §1
L1210 [23] = test: Cell cycle perturbations in mouse L1210 cells assessed as accumulation in 8N phase after 21 hrs at 2 uM relative to control; format: functional; method in brief: as §1

SMILES: COc1ccc(CN2C=CC=C3C2=Nc2ccccc2S(=O)(=O)N3C)cc1
- IC50 (L1210 [1]): > 10 µM

SMILES: COc1ccc(CCN2C=CC=C3C2=Nc2ccccc2S(=O)(=O)N3C)cc1
- IC50 (L1210 [1]): 0.3 µM
- Activity (DU-145): 0.55 µM
- Activity (P388): 0.33 µM
- Activity (A549): 0.45 µM
- Activity [2]: 0.24 µM
- Activity [3]: 0.3 µM
- Activity (IGROV-1): 0.34 µM
- Activity (L1210 [4]): 6%
- Activity (L1210 [5]): 8%
- Activity (L1210 [6]): 32%
- Activity (L1210 [7]): 54%
- IC50 (Tubulin): 3.8 µM

SMILES: COc1ccc(CCCN2C=CC=C3C2=Nc2ccc(Cl)cc2S(=O)(=O)N3C)cc1
- IC50 (L1210 [1]): > 10 µM

SMILES: COc1cc(CCN2C=CC=C3C2=Nc2ccccc2S(=O)(=O)N3C)cc(OC)c1OC
- IC50 (L1210 [1]): > 10 µM

SMILES: CCN(CC)CCN1c2ccccc2N=C2C(=CC=CN2CCc2ccc(OC)cc2)S1(=O)=O
- IC50 (L1210 [1]): > 10 µM

SMILES: COc1ccc(CCN2c3cc(Cl)ccc3N(C)S(=O)(=O)c3cccnc32)cc1
- IC50 (L1210 [1]): > 100 µM

SMILES: COc1ccc(CN2C=CC=C3C2=Nc2cc(C(F)(F)F)ccc2S(=O)(=O)N3C)cc1
- IC50 (L1210 [1]): > 10 µM

SMILES: COc1ccc(CCN2C=CC=C3C2=Nc2ccc(Cl)cc2S(=O)(=O)N3C)cc1
- IC50 (L1210 [1]): 1.3 µM
- Activity (L1210 [8]): 4%
- Activity (L1210 [9]): 6%
- Activity (L1210 [10]): 24%
- Activity (L1210 [11]): 66%

SMILES: COc1ccc(CCN2C=CC=C3C2=Nc2cc(OC)ccc2S(=O)(=O)N3C)cc1
- IC50 (L1210 [1]): > 10 µM

SMILES: COc1ccc(CCN2c3ccccc3S(=O)(=O)N(C)c3cccnc32)cc1
- IC50 (L1210 [1]): > 10 µM

SMILES: COc1ccc(CCCN2c3ccccc3N(C)S(=O)(=O)c3cccnc32)cc1
- IC50 (L1210 [1]): > 10 µM

SMILES: COc1ccc(CCN2C=CC=C3C2=Nc2cc(C)ccc2S(=O)(=O)N3C)cc1
- IC50 (L1210 [1]): 1.4 µM
- Activity (L1210 [12]): 5%
- Activity (L1210 [13]): 8%
- Activity (L1210 [14]): 19%
- Activity (L1210 [15]): 68%

SMILES: CN1C2=CC=CN(CCc3ccc(OCc4ccccc4)cc3)C2=Nc2ccccc2S1(=O)=O
- IC50 (L1210 [1]): > 10 µM

SMILES: COc1cc(CCN2c3ccccc3S(=O)(=O)N(C)c3cccnc32)cc(OC)c1OC
- IC50 (L1210 [1]): > 10 µM

SMILES: COc1ccc(CCN2c3cc(OC)ccc3N(C)S(=O)(=O)c3cccnc32)cc1
- IC50 (L1210 [1]): > 10 µM

SMILES: COc1ccc(CN2c3cc(C)ccc3N(C)S(=O)(=O)c3cccnc32)cc1
- IC50 (L1210 [1]): 6.9 µM

SMILES: COc1ccc(CCN2C=CC=C3C2=Nc2ccccc2N(C)S3(=O)=O)cc1
- IC50 (L1210 [1]): 0.11 µM
- Activity (DU-145): 0.14 µM
- Activity (L1210 [16]): 5%
- Activity (L1210 [17]): 8%
- Activity (L1210 [18]): 17%
- Activity (L1210 [19]): 70%
- IC50 (Tubulin): 2.4 µM

SMILES: COc1ccc(CN2C=CC=C3C2=Nc2ccccc2N(Cc2ccc(OC)cc2)S3(=O)=O)cc1
- IC50 (L1210 [1]): > 100 µM

SMILES: COc1ccc(CCN2C=CC=C3C2=Nc2ccccc2N(Cc2ccc(OC)cc2)S3(=O)=O)cc1
- IC50 (L1210 [1]): > 100 µM

SMILES: COc1ccc(CN2c3cc(C(F)(F)F)ccc3S(=O)(=O)N(C)c3cccnc32)cc1
- IC50 (L1210 [1]): > 10 µM

SMILES: COc1ccc(CCN2c3ccccc3N(Cc3ccc(OC)cc3)S(=O)(=O)c3cccnc32)cc1
- IC50 (L1210 [1]): > 100 µM

SMILES: COc1ccc(CN2c3ccccc3N(C)S(=O)(=O)c3cccnc32)cc1
- IC50 (L1210 [1]): 9.6 µM

SMILES: CCN(CC)CCN1c2ccccc2N(CCc2ccc(OC)cc2)c2ncccc2S1(=O)=O
- IC50 (L1210 [1]): > 10 µM

SMILES: COc1ccc(CCCN2C=CC=C3C2=Nc2cc(C(F)(F)F)ccc2S(=O)(=O)N3C)cc1
- IC50 (L1210 [1]): > 10 µM

SMILES: COc1ccc(CCN2C=CC=C3C2=Nc2cc(Cl)ccc2S(=O)(=O)N3C)cc1
- IC50 (L1210 [1]): 1.3 µM
- Activity (L1210 [12]): 7%
- Activity (L1210 [13]): 6%
- Activity (L1210 [14]): 26%
- Activity (L1210 [15]): 61%

SMILES: COc1ccc(CCN2C=CC=C3C2=Nc2cc(Cl)ccc2N(C)S3(=O)=O)cc1
- IC50 (L1210 [1]): 0.19 µM
- Activity (L1210 [4]): 8%
- Activity (L1210 [5]): 10%
- Activity (L1210 [6]): 19%
- Activity (L1210 [7]): 63%

SMILES: COc1ccc(CN2c3cc(Cl)ccc3S(=O)(=O)N(C)c3cccnc32)cc1
- IC50 (L1210 [1]): > 10 µM

SMILES: COc1ccc(CCCN2C=CC=C3C2=Nc2cc(Cl)ccc2S(=O)(=O)N3C)cc1
- IC50 (L1210 [1]): > 10 µM

SMILES: COc1ccc(CCN2C=CC=C3C2=Nc2cc(C)ccc2N(C)S3(=O)=O)cc1
- IC50 (L1210 [1]): 0.41 µM
- Activity (L1210 [20]): 2%
- Activity (L1210 [21]): 2%
- Activity (L1210 [22]): 12%
- Activity (L1210 [23]): 84%
